The source of these data is ChEMBL document CHEMBL1142521 (J Med Chem, 2008).

A short description of data set [1]: Inhibition of Hedgehog pathway-dependent oxysterol-induced mouse C3 H10T1/2 cell differentiation assessed as alkaline phosphatase production after 72 hrs. Type of data set: functional, cell-based. The following applies: C3H 10T1/2, 72 h. The method, boiled down:
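Murine progenitor C3H10T1/2 cells were induced with oxysterol to differentiate into osteoblasts in culture, and Hh pathway inhibition was taken as the effect on this differentiation. The number of determinations is reported per value.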

Data set [2] in a line: Chemical stability in Bronsted and Lewis acid. Type of data set: physicochemical.
The nature of data set [3]: Chemical stability in simulated gastric fluid after 60 mins. Type of data set: physicochemical. The note with it: read-out: Stability. The essentials: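 Test material incubated in simulated gastric fluid for 60 min; read-out is the percentage of parent compound remaining.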
A short description of data set [4]: Elimination half life in CD1 mouse at 5 mg/kg, po by LC-MS/MS analysis. Type of data set: ADME, organism-based. More on the design: dose 5 mg/kg, route oral. The following applies: in vivo, read-out: beta t1/2 (converted). The method, boiled down: (§1)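 Hydrochloride salt was dissolved in sterile water for injection containing 30% (w/w) 2-hydroxypropyl-β-cyclodextrin and given to CD-1 mice intravenously and orally. Plasma was sampled at selected time points, proteins were precipitated, and drug levels were quantified by LC-MS/MS.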

In another data set the test system is Mus musculus. Kind of data set: Volume of distribution in CD1 mouse at 5 mg/kg, po by LC-MS/MS analysis. Type of data set: ADME, organism-based. More on the design: dose 5 mg/kg, route oral. The note with it: in vivo. The essentials: as §1
A short description of data set [5]: Oral bioavailability in CD1 mouse at 5 mg/kg by LC-MS/MS analysis. Type of data set: ADME, organism-based. The note with it: in vivo. The method, boiled down:
as §1

Some results are limits rather than exact numbers.

One may read the EC50 as the concentration needed to bring the measured effect to its halfway point. As usually defined, the bioavailability is the share of a dose that reaches the circulation, judged against a reference dose that is usually intravenous. A low value points to little systemic uptake.

As for `CC1=C2C[C@H]3[C@@H](CCC4=CC(=O)CC[C@@]43C)[C@@H]2CC[C@@]2(C1)O[C@@H]1C[C@H](C)CN(CCNC(=O)CCCCCNC(=O)CCc3ccccc3)[C@H]1[C@H]2C`, in data set [1], the EC50 was 10 nM.

With `CC1=C2C[C@H]3[C@@H](CCC4=CC(=O)CC[C@@]43C)[C@@H]2CC[C@@]2(C1)O[C@@H]1C[C@H](C)CN(CCOCCO)[C@H]1[C@H]2C`, the EC50 in data set [1] was more than 1000 nM.

Regarding `C[C@H]1C[C@H]2O[C@]3(CC[C@H]4[C@@H]5CC=C6C[C@@H](O)CC[C@]6(C)[C@H]5C[C@@]45C[C@]53C)[C@H](C)[C@@H]2N(C(=O)OCC2c3ccccc3-c3ccccc32)C1`, the Stability result in data set [2] is given as “Stable”.

On to `CC1=C2C[C@H]3[C@@H](CCC4=CC(=O)CC[C@@]43C)[C@@H]2CC[C@@]2(C1)O[C@@H]1C[C@H](C)CN[C@H]1[C@H]2C`, for which the EC50 in data set [1] was found to be 200 nM. Moreover, the remaining at 1 h in data set [3] was 98%.

As to `CC1=C2C[C@H]3[C@@H](CCC4=CC(=O)CC[C@@]43C)[C@@H]2CC[C@@]2(C1)O[C@@H]1C[C@H](C)CN(C)[C@H]1[C@H]2C`, the EC50 in data set [1] is 400 nM.

Turning to `CC1=C2C[C@H]3[C@@H](CCC4=CC(=O)CC[C@@]43C)[C@@H]2CC[C@@]2(C1)O[C@@H]1C[C@H](C)CN(O)[C@H]1[C@H]2C`, the EC50 in data set [1] stood at 800 nM. `CC(=O)N1C[C@@H](C)C[C@H]2O[C@]3(CC[C@@H]4C(=C(C)C3)C[C@H]3[C@H]4CCC4=CC(=O)CC[C@@]43C)[C@H](C)[C@@H]21`: the EC50 in data set [1] is 120 nM.

As for `CC1=C2C[C@H]3[C@@H](CCC4=CC(=O)CC[C@@]43C)[C@@H]2CC[C@@]2(C1)O[C@@H]1C[C@H](C)CN(CCCl)[C@H]1[C@H]2C`, the EC50 in data set [1] was more than 2500 nM. Regarding `CC1=C2C[C@H]3[C@@H](CCC4=CC(=O)CC[C@@]43C)[C@@H]2CC[C@@]2(C1)O[C@@H]1C[C@H](C)CN[C@H]1[C@H]2C.Cl`, the half-life in data set [4] is 3.2 h. In the data set on Mus musculus, the Vd is 18 L/kg. The bioavailability in data set [5] was 80%. Consider `CC1=C2C[C@H]3[C@@H](CCC4=CC(=O)CC[C@@]43C)[C@@H]2CC[C@@]2(C1)O[C@@H]1C[C@H](C)CN(Cc3ccccc3)[C@H]1[C@H]2C`, for which, in data set [1], the EC50 is more than 2000 nM. As for `CC1=C2C[C@H]3[C@@H](CCC4=CC(=O)CC[C@@]43C)[C@@H]2CC[C@@]2(C1)O[C@@H]1C[C@H](C)CN(CCNC(=O)CCc3ccccc3)[C@H]1[C@H]2C`, the concentration for a half-maximal effect (EC50) in data set [1] was 20 nM.

Take `COCCOCCN1C[C@@H](C)C[C@H]2O[C@]3(CC[C@@H]4C(=C(C)C3)C[C@H]3[C@H]4CCC4=CC(=O)CC[C@@]43C)[C@H](C)[C@@H]21`: the EC50 in data set [1] stood at 400 nM. `CC1=C2C[C@H]3[C@@H](CC=C4C[C@@H](O)CC[C@@]43C)[C@@H]2CC[C@@]2(C1)O[C@@H]1C[C@H](C)CN[C@H]1[C@H]2C`: in data set [1], the EC50 is more than 2500 nM. Turning to `CC1=C2C[C@H]3[C@@H](CC=C4C[C@@H](O)CC[C@@]43C)[C@@H]2CC[C@]12O[C@@H]1C[C@H](C)CN[C@H]1[C@H]2C` [CYCLOPAMINE], the EC50 in data set [1] was 170 nM. Moreover, the remaining at 1 h in data set [3] was 60%.

Take `C[C@@H]1CN[C@H]2[C@@H](C)[C@@]3(CC[C@H]4[C@@H]5CC=C6C[C@@H](O)CC[C@]6(C)[C@H]5C[C@@]45C[C@]53C)O[C@@H]2C1` [CYCLOPROPYL CYCLOPAMINE]: the EC50 in data set [1] is more than 2000 nM. For the same compound, the Stability entry in data set [2] is on record as “Stable”.
